Laboratory results: PubChem BioAssay AID652186 (Vanderbilt Specialized Chemistry Center, 2013)
The source made the active and inactive calls. No rule for the calls is given here.

Target: Metabotropic glutamate receptor 8 (Rattus norvegicus) (UniProt P70579)
Assay: glutamate potency shift at rat mGlu8 – cell-based, HEK293A, Galpha15, Fluo4 calcium, selectivity assay for mGlu5 silent allosteric modulator project (AID 652186)
Conditions: HEK293A rmGlu8+Galpha15, glutamate CRC
Procedure, shortened: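 Schedule: dye loading 60 min at 37°C, compound 20 s, glutamate 80 s / System: HEK293 cells expressing rat mGlu8 plus Galpha15 / Medium: HBSS, HEPES and probenecid buffer, pH 7.4 / Detection: Fluo4 calcium fluorescence / Dosing: compound at 10 µM, 1% DMSO / Probe or stimulus: glutamate, 9 concentrations, 10 nM–1 mM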

Chain of Metabotropic glutamate receptor 8 (Rattus norvegicus) (P70579 whole entry, looked up): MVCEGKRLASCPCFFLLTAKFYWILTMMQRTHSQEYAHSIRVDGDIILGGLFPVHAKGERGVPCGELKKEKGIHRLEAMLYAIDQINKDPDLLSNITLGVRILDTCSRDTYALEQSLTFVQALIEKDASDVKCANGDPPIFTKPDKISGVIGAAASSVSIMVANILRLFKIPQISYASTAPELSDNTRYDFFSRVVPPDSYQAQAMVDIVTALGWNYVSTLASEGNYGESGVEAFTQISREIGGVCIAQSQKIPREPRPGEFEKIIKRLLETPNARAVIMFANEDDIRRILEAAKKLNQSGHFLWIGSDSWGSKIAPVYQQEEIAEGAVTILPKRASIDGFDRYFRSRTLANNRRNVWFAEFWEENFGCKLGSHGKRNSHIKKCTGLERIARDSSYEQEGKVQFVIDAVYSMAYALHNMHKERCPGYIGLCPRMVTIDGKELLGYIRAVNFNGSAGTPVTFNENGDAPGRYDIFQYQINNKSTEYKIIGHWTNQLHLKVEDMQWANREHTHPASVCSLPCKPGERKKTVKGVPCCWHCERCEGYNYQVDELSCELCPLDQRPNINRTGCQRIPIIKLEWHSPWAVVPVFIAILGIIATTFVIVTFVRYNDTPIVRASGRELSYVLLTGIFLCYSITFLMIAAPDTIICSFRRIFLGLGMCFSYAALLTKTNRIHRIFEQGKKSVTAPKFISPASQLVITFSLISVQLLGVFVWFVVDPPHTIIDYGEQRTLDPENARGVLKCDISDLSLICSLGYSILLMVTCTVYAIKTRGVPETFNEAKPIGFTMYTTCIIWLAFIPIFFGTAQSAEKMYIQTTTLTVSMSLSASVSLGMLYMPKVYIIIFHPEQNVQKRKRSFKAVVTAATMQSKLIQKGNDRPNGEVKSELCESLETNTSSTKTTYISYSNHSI

- glutamate EC50 in presence of 10 uM compound (vehicle ~3 uM): inactive
SMILES: O=C(c1ccc(C#Cc2cccc(F)c2)cn1)N1CC2CC2C1 (stereo unspecified)
